Bioassay records (PubChem)
GPR7 antagonist: GPR7 receptor antagonists, primary screen, cell-based, fluorescence, single concentration; 290,000 tested, 1.1% active; GPR7-expressing cells, fluorescence antagonist assay; Neuropeptides B/W receptor type 1 (Homo sapiens), P48145; inhibition, % at 4.4 µM; AID 1861, 2009; in the data active means inhibition above about 16%, passing the limit was not always enough;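 further: cells stimulated with the agonist NPW; 0% = agonist with vehicle and 100% = vehicle without agonist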
Target sequence (P48145 whole entry, looked up): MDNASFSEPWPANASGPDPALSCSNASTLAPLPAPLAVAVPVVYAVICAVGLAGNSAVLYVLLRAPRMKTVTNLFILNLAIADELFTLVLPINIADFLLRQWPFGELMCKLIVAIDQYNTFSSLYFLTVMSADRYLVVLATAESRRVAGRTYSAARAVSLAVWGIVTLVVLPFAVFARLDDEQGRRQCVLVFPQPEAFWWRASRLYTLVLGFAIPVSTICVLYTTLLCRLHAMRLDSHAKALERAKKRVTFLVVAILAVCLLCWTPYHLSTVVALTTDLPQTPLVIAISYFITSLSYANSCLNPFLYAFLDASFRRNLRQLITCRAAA
CHO parental Ca: ATP-evoked calcium signal inhibitors, parental CHO, primary screen, counter-screen for OX1R antagonist project, cell-based, fluorescence, Fluo-8 calcium dye. parental CHO-K1, ATP-induced calcium, Fluo-8 fluorescence. inhibition, % at 5.6 µM. 330,000 tested, 0.63% active. AID 463079, 2010;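 active means inhibition above that plate's mean sample inhibition plus 3 SD, cut at about 26% in these data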;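 further: 0% = ATP-challenged DMSO wells and 100% = DMSO wells without ATP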
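Test system: parental CHO cells; detection: calcium-sensitive Fluo-8 fluorescence; evaluation: percent inhibition of calcium signal; also added: ATP as calcium-mobilizing challenge; repeats: one well per compound; control set: ATP-challenged DMSO wells low, unchallenged DMSO wells high; compound: single nominal dose of 5.6 µM per compound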
OX1R antag-1: OX1R (HCRTR1) antagonists, primary screen, fluorescence, CHO/OX1R cells, Fluo-8 calcium, orexin A; Orexin/Hypocretin receptor type 1 (Homo sapiens), O43613; Fluo-8 calcium fluorescence; inhibition, % at 5 µM; 330,000 tested, 0.43% active;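 active means inhibition above its plate's threshold, mean inhibition of all tested compounds on the plate plus 3 SD, cut at about 37% in these data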;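 further: 0% = orexin A challenge wells and 100% = SB-334867-A antagonist wells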
TAAR1 antagonist: human TAAR1 antagonists, primary screen, Fluo-8 calcium fluorescence, CHO RD-HGA16 cells | Trace amine-associated receptor 1 (Homo sapiens), Q96RJ0 | antagonist | inhibition, % at 3 µM | 360,000 tested, 1.5% active;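 active means inhibition above a per-plate cutoff, the mean inhibition of test compounds on that plate plus 3 SD, cut at about 49% in these data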;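 further: 0% = DMSO plus EC80 beta-PEA response and 100% = DMSO alone without agonist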
Target sequence (Q96RJ0 whole entry, looked up): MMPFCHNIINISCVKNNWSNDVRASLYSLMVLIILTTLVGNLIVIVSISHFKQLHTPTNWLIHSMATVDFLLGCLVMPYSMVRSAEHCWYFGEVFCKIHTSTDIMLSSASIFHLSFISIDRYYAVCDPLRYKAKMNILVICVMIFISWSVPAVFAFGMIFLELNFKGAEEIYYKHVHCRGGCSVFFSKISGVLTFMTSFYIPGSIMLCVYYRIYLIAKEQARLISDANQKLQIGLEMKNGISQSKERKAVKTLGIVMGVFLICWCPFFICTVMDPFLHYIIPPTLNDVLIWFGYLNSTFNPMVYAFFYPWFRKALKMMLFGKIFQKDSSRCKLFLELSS
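Test system – hTAAR1-expressing CHO RD-HGA16 cells, Gα16-coupled · Reagent – β-PEA at EC80 concentration, post-compound challenge · Compound dosing – 3 µM, single point · Timing – 140 s kinetic read after compound, 140 s after agonist · Detection – Fluo-8 intracellular calcium dye fluorescence, real-time kinetic reads · Control set – DMSO and EC80 PEA controls · Repeats – n of 1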
OX1R antag-2: antagonists of human orexin 1 receptor (OX1R) | inhibition, % at 6.6 µM | OX1R-expressing cells, FRET antagonist read-out | AID 485270, 2010 | 330,000 tested, 1.8% active; in the data active means inhibition mostly above about 38%, no sharp cut-off; inactive means mostly below about 40%;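 further: 0% = agonist challenge alone and 100% = reference antagonist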
TAAR1 agonist: human TAAR1 agonists, primary screen, Fluo-8 calcium fluorescence, CHO RD-HGA16 cells; 360,000 tested, 0.99% active; activation, % at 3 µM; Trace amine-associated receptor 1 (Homo sapiens), Q96RJ0; vehicle wells 0%, saturating PEA agonist 100%;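 active means activation above the mean activation of all test compounds in the run plus 3 SD, cut at about 38% in these data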
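Repeats: no replicates (n 1) | Material: CHO-derived RD-HGA16 cells with stable Gα16 and human TAAR1 | Technique: Kinetic Fluo-8 calcium fluorescence | Schedule: 17-24 h seeding, 75 min 37 °C dye, 30 min RT | Evaluation: % activation from peak over basal fluorescence ratio, DMSO-to-PEA scaled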
Active calls of the source: *; nt = no result shown. Rows were chosen to be rich in hits. Some 4.6% of all compounds tested hit in one or more screens of this group.

SMILES	GPR7 antagonist	CHO parental Ca	OX1R antag-1	TAAR1 antagonist	OX1R antag-2	TAAR1 agonist
COc1ccc(CCNC(=O)c2ccc(CNS(=O)(=O)c3ccc(C(C)(C)C)cc3)cc2)cc1OC	-2	-5	4	56*	26	15
Cc1c(Cl)cccc1NC(=S)N1CCCN(Cc2ccccc2F)C1	-6	16	25	9	3	12
CCC1CCCCN1C(=O)CCCOc1ccccc1 (centres undefined)	-3	-22	-18	7	5	2
O=S(=O)(Nc1ccc(-c2cn3c(n2)SCC3)cc1)c1cc(F)ccc1F	nt	nt	nt	-3	nt	1
CSc1nnc(N2C(=O)C(O)=C(C(=O)c3ccco3)C2c2cccc(Cl)c2)s1 (centres undefined)	4	33*	49*	-2	3	1
O=C(CN(C1CC1)S(=O)(=O)c1ccc(S(=O)(=O)NC2CCCCC2)cc1)Nc1ccccc1	5	nt	nt	38	nt	38*
COc1ccc(N/C(N)=N/c2nc(C)cc(C)n2)cc1	nt	nt	nt	55*	nt	19
Cc1ccc(C(=O)OCC(=O)Nc2cccc(S(=O)(=O)N3CCCCC3)c2)s1	nt	nt	nt	-7	nt	4
O=c1c2ccccc2oc2cc(C#CC3(O)CCCCC3)ccc12	nt	-34	-20	28	61*	31
COc1ccc(N(CC(=O)NCc2ccccc2)S(=O)(=O)c2c(C)noc2C)cc1	4	-12	-5	2	12	1
Cc1cccc(OC2CCN(Cc3nc(CC4CC4)no3)CC2)c1	20*	-10	-15	-2	14	1
CC(=O)c1cccc(S(=O)(=O)Nc2ccc3nc(C)sc3c2)c1	-2	21	0	8	17	4
Cc1ccc(CN2CCN(CC(=O)N=Nc3c(O)[nH]c4ccccc34)CC2)cc1	-8	-27	-1	9	66*	0
CCOC(=O)C1=CCN(S(=O)(=O)c2ccc(C)cc2)C1c1ccc(CC)cc1 (centres undefined)	nt	nt	nt	-23	nt	3
O=C(c1nc[nH]c1C(=O)N1CCc2ccccc2C1)N1CCc2ccccc2C1	nt	-8	4	48	12	38*
O=C(CSC1=NCCS1)NC1CCCC1	-4	-2	4	-9	8	8
COc1cccc2sc(Nc3nnc(-c4ccc(F)cc4)o3)nc12	-18	12	-4	4	10	10
CN(C)c1cc(Nc2cccc(O)c2)c([N+](=O)[O-])c2nonc12	-8	3	-20	-11	64	1
CCOc1ccc(NC(=O)CN(C)C(=O)c2cc(-c3ccco3)nc3ccccc23)cc1OCC	nt	nt	nt	52*	nt	10
COc1ccc(NC(=O)OC[C@@H]2CSCCS(=O)(=O)N2)cc1	nt	nt	nt	4	nt	2
O=C(CNC(=O)c1ccccc1Br)N/N=C/c1cc(Br)ccc1O	-3	-15	-33	6	14	23
O=C(N/N=C/c1ccc(-c2ccc([N+](=O)[O-])cc2)o1)C(O)c1ccccc1 (centres undefined)	-15	-12	-17	-6	18	4
Cc1ccc(/C=N/NC(=O)c2nnn(-c3nonc3N)c2-c2ccccc2)o1	-1	-12	9	-8	10	43*
CC(C)(C)NC(=O)NC(=O)COC(=O)CNC(=O)c1cc(Cl)cc([N+](=O)[O-])c1	-1	-10	-8	-3	68	0
COc1ccc(C2=NOC(Cn3nc(C(=O)NCc4ccc(C)cc4)cc3-c3ccccc3)C2)cc1 (centres undefined)	nt	1	4	58*	44	12
SMILES	GPR7 antagonist	CHO parental Ca	OX1R antag-1	TAAR1 antagonist	OX1R antag-2	TAAR1 agonist
COC(=O)[C@@]12C[C@@H](CC(=O)N3CCCC3)C(=O)N(Cc3cccc4ccccc34)C1=CCC(C)(C)C2	nt	nt	nt	2	nt	1
C=CCNc1ccc2c(c1)OC[C@H](CC(C)C)NS2(=O)=O	nt	nt	nt	-5	nt	2
Cc1cc(=O)oc2cc(NC(=O)c3c(Cl)cnn3C)ccc12	-3	-6	-13	-15	61*	5
CC(C)CNC(=O)c1cccc(NC(=O)c2ccc(Cl)c([N+](=O)[O-])c2)c1	-2	-22	-16	20	21	7
CCCCOc1ccc(OCCCC)c2c1NC1(N2)C(=O)N(C(C)=O)c2ccccc21	-2	-12	-15	5	20	10
Cc1cccc(NC2=C(NC(=O)c3ccccc3)C(=O)c3ccccc3C2=O)c1	6	-28	-26	-8	75*	1
COc1ccc(CNc2ncnc3c2[nH]c2ccccc23)cc1	15	24	26	40	52*	34
COc1ccccc1NC(=O)Nc1nc(CC(=O)NCc2ccccn2)cs1	nt	-24	-28	45	5	10
CN(C)C1=NC[C@H](Cc2ccccc2)N1CCCC1CCCCC1	nt	19	-9	5	15	48*
COc1ccc2nc(N3CCC(C)CC3)c(C#N)cc2c1	-8	-16	-21	7	58*	11
Fc1ccc(Nc2nnc(C(F)(F)F)s2)cc1Cl	3	40*	22	-10	56*	1
CCOC(=O)Cn1c(S(=O)(=O)Cc2ccc(F)cc2)nc(-c2ccccc2)c1-c1ccccc1	8	-18	-12	7	14	5
COc1cc(CNCCCN2CCOCC2)cc(Br)c1OCc1ccc(Cl)cc1	59*	-3	0	2	6	13
O=C(NC1CCCCC1)c1cc(-c2ccc(F)cc2)on1	8	-7	-11	4	12	0
CSc1nc2nccc(-c3ccc(-c4ccccc4)cc3)n2n1	-5	-25	1	8	44*	5
O=C(COc1ccccc1)NNc1c2ccccc2nc2ccccc12	-25	2	-10	45	86*	11
Cc1ccc2nc3c(cc(C(=O)NC4CCCC4)c(=N)n3C3CCCCC3)c(=O)n2c1	1	-9	0	-20	21	0
